In ChEMBL document CHEMBL1139875, “Discovery of 4-aminobutyric acid derivatives possessing anticonvulsant and antinociceptive activities: a hybrid pharmacophore approach” (2007):
Active and inactive are the calls of the source. The calls are words filed in the database; no cut-off is given here.

Key:
Rattus norvegicus [1] = assay: Anti-dynamic allodynia effect in Sprague-Dawley rat SNL model assessed as latency to paw withdrawal 100 mg/kg, ip after 2 hrs; type: functional; settings: route intraperitoneal
How it was run: (§1)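 Left L5 spinal nerve ligation rats, tested preoperatively and 9 days postoperatively, then given 100 mg/kg i.p. (vehicle 30% v/v PEG 400 in water). After 10 min acclimatization, plantar surface of affected paw stroked mildly with a cotton-bud; paw lift response recorded. n = 4; retested 0.5-2.5 h post-dose.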

Mus musculus [2] = assay: Anticonvulsant activity in Swiss Albino mouse at 300 mg/kg, ip after 0.5 hr by scSTY test; type: functional, organism-based; parameters: dose 300 mg/kg
How it was run: (§2)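 Mice (Swiss, 20-25 g) given i.p. doses of 30, 100 and 300 mg/kg under ADD program protocols, three per group, examined at 0.5 and 4 h in MES, scPTZ, scSTY or scPIC seizure tests. Value is the minimum dose protecting half or more of the mice.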

Rattus norvegicus [3] = assay: Anti-dynamic allodynia effect in Sprague-Dawley rat SNL model assessed as latency to paw withdrawal 100 mg/kg, ip after 0.5 hr; type: functional; settings: route intraperitoneal; how it was run: as §1
Mus musculus [4] = assay: Anticonvulsant activity in Swiss Albino mouse at 300 mg/kg, ip after 4 hrs by scSTY test; type: functional, organism-based; parameters: dose 300 mg/kg; how it was run: as §2
Mus musculus [5] = assay: Neurotoxicity in Swiss Albino mouse at 300 mg/kg, ip after 4 hrs by rotarod test; type: functional, organism-based; parameters: dose 300 mg/kg
How it was run: (§3)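 Swiss mice (20-25 g) are trained on an accelerating rotorod (10 rpm, 3.2 cm rod), then injected i.p. at 30, 100 or 300 mg/kg, with three per group. Neurotoxicity means failure to keep equilibrium for at least 1 min in each of three trials, checked at 0.5 and 4 h. The value reported is the minimum dose affecting half or more of the mice.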

Rattus norvegicus [6] = assay: Effect on spontaneous pain in Sprague-Dawley rat SNL model assessed as duration of paw withdrawal at 100 mg/kg, ip after 0.5 hr; type: functional; settings: route intraperitoneal
How it was run: (§4)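 Rats underwent left L5 spinal nerve ligation (Kim and Chung) under i.p. pentobarbital (65 mg/kg). Spontaneous pain is recorded for 5 min after 10 min acclimatization, as cumulative duration the ipsilateral paw is lifted, excluding locomotor lifts. Dosing is 100 mg/kg i.p. in 30% v/v PEG 400/water, with testing at 0.5–2.5 h. Four rats, mean ± SEM versus predrug, one-way ANOVA with Bonferroni.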

Rattus norvegicus [7] = assay: Anti-cold allodynia effect in Sprague-Dawley rat CCI model assessed as duration of paw withdrawal 100 mg/kg, ip after 1 hr; type: functional; settings: route intraperitoneal
How it was run: (§5)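 CCI by sciatic nerve ligation under pentobarbital (65 mg/kg i.p.). Rats tested at baseline and 9 days post-surgery; those with allodynia dosed i.p. 100 mg/kg, vehicle 30% v/v PEG 400 in water. Acetone (100-200 µL) misted on midplantar affected paw; withdrawal duration recorded, three samples averaged, at least 3 min apart; n = 4.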

Rattus norvegicus [8] = assay: Anti-dynamic allodynia effect in Sprague-Dawley rat SNL model assessed as latency to paw withdrawal 100 mg/kg, ip after 2.5 hrs; type: functional; settings: route intraperitoneal; how it was run: as §1
Mus musculus [9] = assay: Anticonvulsant activity in Swiss Albino mouse at 300 mg/kg, ip after 0.5 hr by MES test; type: functional, organism-based; parameters: dose 300 mg/kg; how it was run: as §2
Rattus norvegicus [10] = assay: Anti-dynamic allodynia effect in Sprague-Dawley rat SNL model assessed as latency to paw withdrawal 100 mg/kg, ip after 1 hr; type: functional; settings: route intraperitoneal; how it was run: as §1
Rattus norvegicus [11] = assay: Effect on spontaneous pain in Sprague-Dawley rat SNL model assessed as duration of paw withdrawal at 100 mg/kg, ip after 2.5 hrs; type: functional; settings: route intraperitoneal; how it was run: as §4
Rattus norvegicus [12] = assay: Anti-cold allodynia effect in Sprague-Dawley rat CCI model assessed as duration of paw withdrawal at 100 mg/kg, ip after 0.5 hr; type: functional; settings: route intraperitoneal; how it was run: as §5
Mus musculus [13] = assay: Anticonvulsant activity in Swiss Albino mouse at 100 mg/kg, ip after 4 hrs by scPIC test; type: functional, organism-based; parameters: dose 100 mg/kg; how it was run: as §2
Rattus norvegicus [14] = assay: Anti-cold allodynia effect in Sprague-Dawley rat CCI model assessed as duration of paw withdrawal 100 mg/kg, ip after 2.5 hr; type: functional; settings: route intraperitoneal; how it was run: as §5
Mus musculus [15] = assay: Anticonvulsant activity in Swiss Albino mouse at 300 mg/kg, ip after 0.5 hr by scPTZ test; type: functional, organism-based; parameters: dose 300 mg/kg; how it was run: as §2
Rattus norvegicus [16] = assay: Anti-cold allodynia effect in Sprague-Dawley rat CCI model assessed as duration of paw withdrawal 100 mg/kg, ip after 2 hr; type: functional; settings: route intraperitoneal; how it was run: as §5
Mus musculus [17] = assay: Analgesic activity in Swiss Albino mouse assessed as number of acetic acid-induced writhing per 30 min after 100 mg/kg, ip; type: functional; settings: route intraperitoneal
How it was run: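 Mice in groups of six dosed i.p. at 100 mg/kg, controls receiving 30% v/v PEG 400 in water. Writhing induced by i.p. 0.1 mL of 3% v/v acetic acid 1 h after drug. Writhes (abdominal stretch with at least one hind limb extended) counted over 30 min; % inhibition calculated. Mean ± SEM, Student's t test.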

Rattus norvegicus [18] = assay: Antihyperalgesic effects in Sprague-Dawley rat SNL model assessed as duration of paw withdrawal at 100 mg/kg, ip after 2 hrs, ip; type: functional; settings: route intraperitoneal
How it was run: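 L5 SNL rats (n = 4), dosed 100 mg/kg i.p. (vehicle 30% v/v PEG 400 in water). Pin-prick to midplantar ipsilateral left hindpaw; withdrawal duration, mean of three responses; ≥2 s defined abnormal. Mean ± SEM; one-way ANOVA with Bonferroni versus predrug.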

Rattus norvegicus [19] = assay: Effect on spontaneous pain in Sprague-Dawley rat SNL model assessed as duration of paw withdrawal at 100 mg/kg, ip after 2 hrs; type: functional; settings: route intraperitoneal; how it was run: as §4
Mus musculus [20] = assay: Neurotoxicity in Swiss Albino mouse at 300 mg/kg, ip after 0.5 hr by rotarod test; type: functional, organism-based; parameters: dose 300 mg/kg; how it was run: as §3
Rattus norvegicus [21] = assay: Anti-dynamic allodynia effect in Sprague-Dawley rat SNL model assessed as latency to paw withdrawal 100 mg/kg, ip after 1.5 hrs; type: functional; settings: route intraperitoneal; how it was run: as §1
Mus musculus [22] = assay: Anticonvulsant activity in Swiss Albino mouse at 30 mg/kg, ip after 0.5 hr by scPIC test; type: functional, organism-based; parameters: dose 30 mg/kg; how it was run: as §2
Rattus norvegicus [23] = assay: Anti-cold allodynia effect in Sprague-Dawley rat SNL model assessed as duration of paw withdrawal 100 mg/kg, ip after 0.5 hr; type: functional; settings: route intraperitoneal
How it was run: (§6)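 Left L5 spinal nerve ligation under pentobarbital (65 mg/kg i.p.). Allodynic rats dosed i.p. 100 mg/kg, vehicle 30% v/v PEG 400 in water. Acetone (100-200 µL) misted onto midplantar affected paw after 10 min acclimatization; paw withdrawal duration, mean of three samples at least 3 min apart; n = 4 rats.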

Rattus norvegicus [24] = assay: Anti-cold allodynia effect in Sprague-Dawley rat SNL model assessed as duration of paw withdrawal 100 mg/kg, ip after 1 hrs; type: functional; settings: route intraperitoneal; how it was run: as §6
Rattus norvegicus [25] = assay: Anti-cold allodynia effect in Sprague-Dawley rat SNL model assessed as duration of paw withdrawal 100 mg/kg, ip after 2.5 hrs; type: functional; settings: route intraperitoneal; how it was run: as §6
Mus musculus [26] = assay: Anticonvulsant activity in Swiss Albino mouse at 300 mg/kg, ip after 0.5 hr by scPIC test; type: functional, organism-based; parameters: dose 300 mg/kg; how it was run: as §2
Mus musculus [27] = assay: Neurotoxicity in Swiss Albino mouse at 100 mg/kg, ip after 0.5 hr by rotarod test; type: functional, organism-based; parameters: dose 100 mg/kg; how it was run: as §3
Mus musculus [28] = assay: Anticonvulsant activity in Swiss Albino mouse at 30 mg/kg, ip after 0.5 hr by scSTY test; type: functional, organism-based; parameters: dose 30 mg/kg; how it was run: as §2
Mus musculus [29] = assay: Anticonvulsant activity in Swiss Albino mouse at 30 mg/kg, ip after 4 hrs by scPIC test; type: functional, organism-based; parameters: dose 30 mg/kg; how it was run: as §2
Mus musculus [30] = assay: Anticonvulsant activity in Swiss Albino mouse at 30 mg/kg, ip after 4 hrs by scSTY test; type: functional, organism-based; parameters: dose 30 mg/kg; how it was run: as §2

| Compound | Activity (Rattus norvegicus [1]) [s] | Activity (Rattus norvegicus [3]) [s] | Activity (Mus musculus [5]) | Activity (Rattus norvegicus [6]) [s] | Activity (Rattus norvegicus [7]) [s] | Activity (Rattus norvegicus [8]) [s] | Activity (Mus musculus [9]) | Activity (Rattus norvegicus [10]) [s] | Activity (Rattus norvegicus [11]) [s] | Activity (Rattus norvegicus [12]) [s] | Activity (Rattus norvegicus [14]) [s] | Activity (Mus musculus [15]) | Activity (Rattus norvegicus [16]) [s] | Activity (Mus musculus [17]) | Activity (Rattus norvegicus [18]) [s] | Activity (Rattus norvegicus [19]) [s] | Activity (Rattus norvegicus [21]) [s] | Activity (Rattus norvegicus [23]) [s] | Activity (Rattus norvegicus [24]) [s] | Activity (Rattus norvegicus [25]) [s] | other results |
| --- | --- | --- | --- | --- | --- | --- | --- | --- | --- | --- | --- | --- | --- | --- | --- | --- | --- | --- | --- | --- | --- |
| CN(C)c1ccc(/C=N/NC(=O)NCCCC(=O)O)cc1 | 2.9 | 10.7 | inactive | 12.4 | 19.7 | 1.82 | inactive | 8.8 | 43 | 28.1 | 18.1 | inactive | 17.9 | 13 | 4.4 | 29.2 | 7.3 | – | – | – | Activity (Mus musculus [2]): inactive; Activity (Mus musculus [4]): inactive; Activity (Mus musculus [13]): Active; Activity (Mus musculus [20]): inactive; Activity (Mus musculus [22]): Active |
| Nc1nnc(-c2cccc(Cl)c2Cl)c(N)n1 [LAMOTRIGINE] | 0.7 | 1.9 | – | 15.6 | 33.6 | 0.64 | – | 1.6 | 24.4 | 53.7 | 23.7 | – | 29.9 | – | 6.4 | 22.9 | 1.9 | 19.2 | 9.2 | 18.4 | – |
| NCC1(CC(=O)O)CCCCC1 [GABAPENTIN] | 6.6 | 1.5 | – | 29.7 | 10 | 6.53 | – | 4.6 | 10.1 | 26.8 | 7.2 | – | 7.5 | – | 9.9 | 9.1 | 6 | 16.7 | 9 | 6.9 | – |
| NC(=O)N1c2ccccc2C=Cc2ccccc21 [CARBAMAZEPINE] | 1.9 | 14.7 | – | 14.6 | 10.6 | 1.65 | – | 13.4 | 94.9 | 12.8 | 21.8 | – | 27.8 | – | 5.5 | 85.4 | 2.9 | 13.5 | 11.8 | 20.6 | – |
| O=C(O)CCCNC(=O)N/N=C1\C(=O)Nc2ccccc21 | – | – | Active | 1.2 | – | – | Active | – | 9.8 | – | – | Active | – | 47.3 | 19.7 | 0.7 | – | 11 | 16.3 | 41.2 | Activity (Mus musculus [2]): inactive; Activity (Mus musculus [4]): inactive; Activity (Mus musculus [26]): Active; Activity (Mus musculus [27]): Active |
| O=C(O)CCCNC(=O)N/N=C/c1ccccc1O | 11.8 | 11.2 | Active | – | 15.8 | 11.32 | inactive | 14.3 | – | 31.3 | 12.2 | inactive | 13.7 | 19 | – | – | 11.5 | 22.2 | 27.3 | 28.5 | Activity (Mus musculus [28]): Active; Activity (Mus musculus [29]): Active; Activity (Mus musculus [30]): Active; Activity (Mus musculus [20]): inactive; Activity (Mus musculus [22]): Active |
